Molecules are shown by their SMILES.

In assay [1] the target is Beta-lactamase (Pseudomonas aeruginosa (strain ATCC 15692 / PAO1 / 1C / PRS 101 / LMG12228)) (UniProt P24735). The experiment in a line: Inhibition of ampD, ampDh2 and ampDh3 deficient Pseudomonas aeruginosa PAO1 AmpC assessed as nitrocefin hydrolyzed per mg of protein at 120 uM by UV spectrophotometry. An outline of the steps: (§1)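 Cells cultured with or without 120 μM CCCP; crude extracts made by sonication; β-lactamase measured by UV spectrophotometry with 100 μM nitrocefin substrate at 30°C; specific activity as nmol nitrocefin hydrolyzed per min per mg protein (BCA, BSA standard); triplicate, averaged.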
Sequence of Beta-lactamase (Pseudomonas aeruginosa (strain ATCC 15692 / PAO1 / 1C / PRS 101 / LMG12228)) (P24735 27-397 limits assumed): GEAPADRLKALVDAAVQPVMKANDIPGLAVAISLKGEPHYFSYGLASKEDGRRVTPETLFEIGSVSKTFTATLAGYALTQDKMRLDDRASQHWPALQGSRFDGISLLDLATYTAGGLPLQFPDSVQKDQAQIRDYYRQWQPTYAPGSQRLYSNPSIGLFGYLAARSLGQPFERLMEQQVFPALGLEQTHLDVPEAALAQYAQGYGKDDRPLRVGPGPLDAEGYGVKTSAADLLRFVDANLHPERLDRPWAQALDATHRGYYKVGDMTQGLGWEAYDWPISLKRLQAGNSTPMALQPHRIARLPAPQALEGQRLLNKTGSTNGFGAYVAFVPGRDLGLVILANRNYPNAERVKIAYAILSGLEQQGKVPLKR

The target is the same in assay [2]. The experiment in a line: Inhibition of ampD, ampDh2, ampDh3 and ampG deficient Pseudomonas aeruginosa PAO1 AmpC assessed as nitrocefin hydrolyzed per mg of protein at 120 uM by UV spectrophotometry. An outline of the steps:
as §1

For assay [3] the target is unchanged. The experiment in a line: Inhibition of ampD, ampDh2, ampDh3 and ampG deficient Pseudomonas aeruginosa PAO1 AmpC harboring pZY0901 conferring resistance to gentamycin assessed as nitrocefin hydrolyzed per mg of protein at 120 uM by UV spectrophotometry. The essentials: as §1

Take `N#CC(C#N)=NNc1cccc(Cl)c1`: the Activity in assay [1] turned out to be 1220 nmol/min; in assay [2] it was 3 nmol/min; in assay [3], 2800 nmol/min.

The values above are taken from ChEMBL document CHEMBL1687785, “ampG gene of Pseudomonas aeruginosa and its role in β-lactamase expression” (2010).
